{"data": "Assay results collected from several papers", "note": "Protocols differ between the studies behind these lines."}
{"SMILES": "O=C(O)/C=C/c1ccc(C(c2c[nH]c3ccccc23)c2c[nH]c3ccccc23)s1", "cell line": "DU-145", "assay": "cell growth or viability, MTT", "conditions": "100 µM, 48 h", "measurement": "inhibition", "result": "55%"}
{"SMILES": "COc1ccc(-c2ccc(-c3ccc(C(=N)N)nc3)s2)cc1Cl", "cell line": "SF-295", "assay": "cell growth or viability, SRB", "measurement": "GI50", "result": "1.8 µM"}
{"SMILES": "COc1cccc(Oc2ccccc2NC(=O)CNC(=O)c2cccc3ccccc23)c1", "cell line": "MOLT-4", "assay": "cell growth or viability, SRB", "conditions": "48 h", "measurement": "GI50", "result": "0.661 µM"}
{"SMILES": "FC(F)(F)c1ccc(C(c2c[nH]c3ccccc23)c2c[nH]c3ccccc23)cc1", "cell line": "DU-145", "assay": "cell growth or viability, MTT", "conditions": "100 µM, 48 h", "measurement": "inhibition", "result": "95%"}
{"SMILES": "COc1cc2c(cc1OS(N)(=O)=O)CCN(Cc1cccc([N+](=O)[O-])c1)C2", "cell line": "DU-145", "assay": "cell growth or viability, WST-1", "conditions": "96 h", "measurement": "GI50", "result": "3.03 µM"}
{"SMILES": "CC(C)n1cc(C(c2ccc(/C=C/C(=O)O)s2)c2cn(C(C)C)c3ccccc23)c2ccccc21", "cell line": "DU-145", "assay": "cell growth or viability, MTT", "conditions": "100 µM, 48 h", "measurement": "inhibition", "result": "94%"}
{"SMILES": "COc1cc2c(cc1O)CCN(Cc1cccc(O)c1)C2", "cell line": "DU-145", "assay": "cell growth or viability, WST-1", "conditions": "96 h", "measurement": "GI50", "result": "> 100 µM"}
{"SMILES": "Cn1cc(C(c2ccc(C(=O)O)cc2)c2cn(C)c3ccccc23)c2ccccc21", "cell line": "LNCaP", "assay": "cell growth or viability, MTT", "conditions": "100 µM, 48 h", "measurement": "inhibition", "result": "95%"}
{"SMILES": "CC(C)C[C@H](NC(=O)[C@H](Cc1ccccc1)NC(=O)c1cnccn1)B(O)O", "cell line": "LN-229", "assay": "cell growth or viability, ATP luminescence", "measurement": "IC50", "result": "7.9 nM"}
{"SMILES": "O=C(O)c1ccc(C(c2c[nH]c3ccccc23)c2c[nH]c3ccccc23)cc1", "cell line": "DU-145", "assay": "cell growth or viability, MTT", "conditions": "100 µM, 48 h", "measurement": "inhibition", "result": "34%"}
{"SMILES": "COc1ccc(CN2CCc3cc(OS(N)(=O)=O)c(OC)cc3C2)cc1OC", "cell line": "DU-145", "assay": "cell growth or viability, WST-1", "conditions": "96 h", "measurement": "GI50", "result": "8.54 µM"}
{"SMILES": "COc1ccc2c(N(C)c3ccc(/C(C)=N/OCCN)cc3)c3c(Cl)coc3nc2c1", "cell line": "LNCaP", "assay": "cell migration", "conditions": "1 µM, 24 h", "measurement": "inhibition", "result": "70%"}
{"SMILES": "C[C@@H](NC(=O)[C@H](CCCCNC(=O)C(F)(F)F)NS(C)(=O)=O)C(=O)N[C@@H](CCCNC(=N)N)C(N)=O", "cell line": "Jurkat", "assay": "cell growth or viability, MTT", "conditions": "72 h", "measurement": "EC50", "result": "21.2 to 28.1 µM"}
{"SMILES": "COc1cc2c(cc1O)CCN(Cc1cccc(OC(F)(F)F)c1)C2", "cell line": "DU-145", "assay": "cell growth or viability, WST-1", "conditions": "96 h", "measurement": "GI50", "result": "55 µM"}
{"SMILES": "COc1cc(Nc2nccc(-c3cnn4nc(OC)ccc34)n2)cc(C(F)(F)F)c1", "cell line": "LOU-NH91", "assay": "cell growth or viability, ATP luminescence", "measurement": "IC50", "result": "190 nM"}
